# High-throughput results from PubChem.
# Most compounds without a hit are left out; they make up all but 2.6% or so of the library.
# Platelet DG rel = modulates dense granule release in human platelets | human platelet-rich plasma, SFLLRN dense granule ATP release, luminescence | actives 0.22% (n = 300,000) | inhibition, %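 (compounds screened at 7.5 µM in platelet-rich plasma)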;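 active means mean replicate score, as percent of positive control, at or above 50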
# SENP6 inh = SENP6 protease inhibition; Recombinant SENP6 catalytic domain, aminoluciferin luminescence; inhibition, % at 10 µM; Q9GZR1; actives 1.8% (n = 330,000); AID 2599;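 active means inhibition above about 50% at the single tested dose, limit read from the data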;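 further: plate controls were DMSO wells with enzyme for no effect and DMSO wells lacking enzyme for full effect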
# Target sequence (Q9GZR1 628-1112 limits assumed): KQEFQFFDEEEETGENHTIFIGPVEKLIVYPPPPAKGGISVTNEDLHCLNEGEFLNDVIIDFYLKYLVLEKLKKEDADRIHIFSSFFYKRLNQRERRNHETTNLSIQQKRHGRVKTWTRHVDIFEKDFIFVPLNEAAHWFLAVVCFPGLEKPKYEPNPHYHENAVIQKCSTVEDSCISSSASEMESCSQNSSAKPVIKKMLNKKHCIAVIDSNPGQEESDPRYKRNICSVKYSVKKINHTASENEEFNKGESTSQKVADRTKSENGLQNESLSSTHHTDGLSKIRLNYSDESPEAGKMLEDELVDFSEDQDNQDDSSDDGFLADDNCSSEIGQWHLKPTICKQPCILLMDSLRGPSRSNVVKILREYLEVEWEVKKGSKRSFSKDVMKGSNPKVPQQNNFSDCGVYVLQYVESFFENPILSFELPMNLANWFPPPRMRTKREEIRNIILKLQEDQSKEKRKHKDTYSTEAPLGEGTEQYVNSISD
# SENP1 inh = SENP1 (human) catalytic domain inhibition; actives 0.21% (n = 360,000); Q9P0U3; AID 624204; inhibition, % at 10 µM; recombinant SENP1 catalytic domain, CyPet-SUMO1-YPet FRET cleavage;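 active means inhibition at least 30% at 10 µM, raw YFP signal under a set limit, fluorescence ratio 0.5 to 1.5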;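 further: 0% = enzyme with DMSO and 100% = no enzyme wells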
#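 Assay system: hSENP1 catalytic domain, recombinant. Amount: SENP1 enzyme, 20 pM final. Schedule: 50 min reaction, RT, dark. Technique: FRET, CFP and YFP emission. Control set: no-enzyme wells low, DMSO-plus-enzyme wells high control.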
# SENP8 block-1 = inhibitors of human SENP8 protease. inhibition, % at 10 µM. purified SENP8, Z-RLRGG-aminoluciferin cleavage, luminescence. actives 1.2% (n = 330,000). AID 2540. Q96LD8; in the data active means inhibition above about 50%
# SENP8 block-2 = inhibitors of human SENP8 protease | Q96LD8 | recombinant SENP8, Nedd8 substrate fluorescence | inhibition, % at 20 µM | actives 0.64% (n = 360,000) | AID 602440; in the data active means inhibition mostly above about 40%, no sharp cut-off; inactive means mostly below about 27%
# SENP7 inh = blocks the human protease SENP7; recombinant SENP7, Z-RLRGG-aminoluciferin luminescence, 40 min; inhibition, % at 5 µM; actives 1.5% (n = 330,000);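 active means inhibition above about 50% at the single test dose, limit read from the data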;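 further: plate controls were DMSO with enzyme for no effect and no enzyme buffer wells for full effect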
# Starred values were filed as active, the others as inactive; nt = not tested or not shown; ! = not active in a repeat.
SMILES,Platelet DG rel,SENP6 inh,SENP1 inh,SENP8 block-1,SENP8 block-2,SENP7 inh
CC1=NN(c2ccccc2)C(=O)/C1=C\c1c(C)[nH]n(-c2ccccc2)c1=O,-1.6,2.0,2.7,3.1,42.1*,6.8
CC1CCCCC12NC(=O)N(CC(=O)N1CCN(S(=O)(=O)c3ccc4c(c3)CCC4)CC1)C2=O (stereo not drawn),nt,-7.0,1.1,0.6,16.9,10.9
COc1ccc(NC(=O)/C(C#N)=C\c2ccc(N3CCOCC3)o2)cc1,3.7,-1.1,-26.1,4.1,45.0*,15.6
Cc1cccc(N/N=C/c2ccc(O)c(O)c2O)c1,-7.5,10.5,-1.1,27.8,67.0*,8.1
CCCN1C(=O)/C(=C\C=C2/C=CN(CC)c3ccccc32)SC1=S,5.1,22.2,-45.6,-4.1,54.8*,0.9
CC1CC1C(=O)Nc1nc2ccc(Cl)cc2s1 (stereo not drawn),10.1,0.6,2.1,-2.9,15.8,-2.0
CCc1ccc2nc(N3C(=O)C(O)=C(C(=O)c4ccco4)C3c3cccs3)sc2c1 (stereo not drawn),2.3,55.4*,-18.1,29.6,-114.2,38.3
COCCN1C(=O)COc2ccccc2C1C(=O)NC(C)(C)C (stereo not drawn),nt,nt,1.1,nt,5.8,nt
O=C1C(=NO)CCc2ccccc21,nt,nt,-31.0,nt,41.9*,nt
Cc1cc(=O)[nH]c2ccc(S(=O)(=O)NC3CCCCC3)cc12,63.2*,-2.3,1.5,-5.1,3.7,-8.8
CC(=O)NC(c1ccc(C)cc1)c1cc([N+](=O)[O-])c2cccnc2c1O (stereo not drawn),-8.1,16.9,-2.1,6.1,41.9*,7.8
COc1ccc(/C(C#N)=C/c2ccccn2)cc1,9.3,63.8*,-2.3,53.8*,-281.0,6.1
NC(=O)/C(=C/c1ccco1)C(N)=S,7.7,-12.7,-4.4,1.0,0.1,-2.7
Cc1cc(C)c(S(=O)(=O)/N=C2\C=C(Nc3ccc(C(=O)O)cc3)C(=O)c3ccccc32)c(C)c1,5.3,89.1*,-0.9,88.2*,56.9*,42.4
CC1=NN(C(N)=S)C(=O)C1N=Nc1c(C)cc(C)cc1C (stereo not drawn),1.4,15.5,4.1,-8.2,25.8,0.5
Cc1csc2c(=O)sc(NC(=O)c3ccco3)nc12,2.5,1.8,-169.3,-6.6,-95.7,-1.0
O=[N+]([O-])c1cccc(N/N=C/c2cccc(O)c2O)c1,4.2,-22.0,1.6,2.0,58.2*,-17.4
CC(C)Sc1ccc(C(=O)Nc2ccc(F)cc2F)cn1,21.2,70.4*,0.1,55.6*,10.5,68.3*
Cc1cc(=O)n2[nH]c(=O)c(N=Nc3ccccc3)c2[nH]1,-0.4,36.4,3.0,17.7,39.9,8.3
CCOC(=O)[C@]12CCCC=C1N(CCc1ccc(OC)c(OC)c1)C(=O)[C@H](CC(=O)NCCCCc1ccccc1)C2,nt,nt,0.8,nt,9.5,nt
CC[C@@H](NC(=O)[C@@H](Cc1ccccc1)NC(=O)CC[C@H]1O[C@@H](n2ccc(=O)[nH]c2=O)[C@H](O)[C@@H]1O)c1ccccc1,nt,nt,-2.2,nt,8.7,nt
O=C(CCNC(=O)C1CCN(S(=O)(=O)c2ccccc2)CC1)NCc1ccc(Cl)c(Cl)c1,58.2*,2.8,-0.9,-1.4,2.8,-3.4
CCCc1cc(C(=O)Nc2cccnc2)no1,8.9,-10.0,-0.6,23.6,1.0,36.6
CCN(CC)c1ccc(/C=C(\C#N)c2ccccn2)cc1,8.9,83.7*,-24.9,88.0*,1.9,87.8*
CCC[N+](CC#Cc1ccccc1)(CCC)CC(=O)OCC,1.7,-6.7,0.0,-2.6,9.4,-1.5
SMILES,Platelet DG rel,SENP6 inh,SENP1 inh,SENP8 block-1,SENP8 block-2,SENP7 inh
CCOc1ccc(C(=O)Nc2cccc([N+](=O)[O-])c2)cc1Br,15.7,8.2,1.0,-1.3,14.9,55.6*
Cc1ccc(S(=O)(=O)NC2=C(N3CCN(c4ccccc4F)CC3)C(=O)c3ccccc3C2=O)cc1,3.6,25.7,-4.8,-0.2,45.6*!,27.4
Cc1ccc(S(=O)(=O)/N=C2\C=C(NS(=O)(=O)c3ccccc3)C(=O)c3ccccc32)cc1,nt,nt,4.6,nt,73.7*,nt
O=C(O)c1ccc(NS(=O)(=O)c2ccc3c(c2)C(=O)c2ccccc2C3=O)cc1,0.3,5.7,4.4,-4.8,22.5,-2.9
CCN(CC)S(=O)(=O)c1ccc(C(=O)Nc2cc(S(=O)(=O)N3CCOCC3)ccc2O)cc1,nt,-8.5,1.7,-0.7,21.2,2.3
CCN(C(=S)Nc1cccnc1)c1ccccc1,0.8,6.7,0.1,-1.6,12.1,10.7
CCCC(=Nc1ccc(N)cc1)C1=C(O)C(C(=O)OC)C(C)(C)CC1=O (stereo not drawn),-2.0,14.0,44.5*,6.5,79.6*,1.2
O=[N+]([O-])c1ccccc1C1Nc2cccc3cccc(c23)N1,0.1,20.2,-8.1,23.5,50.6*,2.7
COc1cc(N=Nc2cccc(S(N)(=O)=O)c2)c2ccccc2c1N,5.8,nt,48.0*,nt,17.5,nt
Cc1ccc2nc(N3C(=O)C(O)=C(C(=O)c4cc5ccccc5o4)C3c3cccs3)sc2c1 (stereo not drawn),0.8,87.6*,-39.4,68.1*,-84.7,77.5*
CC(=O)c1c(O)c(C)c(O)c2c1OC1=CC(=O)/C(=C(/C)N)C(=O)C12C (stereo not drawn),nt,nt,1.9,nt,6.8,nt
O=C(c1ccccc1F)N1CCC2CC1c1cc(N3CCCCC3)ccc12 (stereo not drawn),nt,nt,2.9,nt,12.2,nt
CC(C)(C)c1cc(CCC(=O)NCCc2ccccn2)cc(C(C)(C)C)c1O,-1.1,-7.6,1.2,-4.2,9.7,-5.7
COc1cc(/C=C2\C(=O)N(CCC#N)N=C2C)c(Br)cc1OC(C)C,9.6,40.4,0.2,3.8,46.3*,23.7
O=[N+]([O-])c1cc(/C=N/N2CCN(C3c4ccccc4-c4ccccc43)CC2)ccc1Cl,5.5,5.9,0.6,1.9,47.0*,1.7
N#C/C(=C\c1cc([N+](=O)[O-])c(N2CCCCC2)cc1N1CCCCC1)c1nn(-c2ccccc2)c(N)c1C#N,nt,19.1,5.2,2.3,50.4*,4.1
Cc1cccc(C)c1-n1nnnc1C(c1ccnc2ccccc12)N1CCN(C/C=C/c2ccccc2)CC1 (stereo not drawn),nt,nt,-2.0,nt,19.1,nt
O=C(c1cc(-c2cccc(O)c2)on1)N1CCCCCC1,-10.4,37.3,0.5,20.2,11.7,16.2
CCOC(=O)C1=C(Cc2ccc(OC)cc2)C(=O)c2ccccc2C1=O,nt,nt,40.3*,nt,-304.1,nt
CC(NC(=O)C12CC3CC(CC(C3)C1)C2)C(=O)N/N=C/C1=C(N2CCOCC2)C(=C\c2cccc([N+](=O)[O-])c2)/CC1 (stereo not drawn),-6.2,4.0,2.7,7.1,21.1,2.5
O=[N+]([O-])c1cc(CN2CCN(c3ccccc3)CC2)c(O)c2ncccc12,0.6,19.3,-3.5,2.4,48.0*,9.4
CCCCOCCCNC(=O)C[C@@H]1C[C@@]2(C(=O)OC)CCCCC=C2N(Cc2ccco2)C1=O,nt,nt,-3.3,nt,1.8,nt
CC1(C(=O)NS(=O)(=O)c2ccc(F)cc2F)CCN1C(=O)Cc1cc(F)ccc1F (stereo not drawn),nt,nt,2.2,nt,12.8,nt
